Screening data deposited in PubChem BioAssay by several laboratories.
Jurkat NFkB inh: lowers PMA/ionomycin-induced NF-kB signal in Jurkat cells. inhibition, % at 4 µM. PMA/ionomycin-induced NF-kB luciferase reporter, luminescence. actives 0.53% (n = 330,000); in the data active = inhibition above about 50%
UPR XBP1 act: activators of adaptive arm of unfolded protein response (XBP1). activation, % at 20 µM. AID 463104. actives 0.33% (n = 330,000). CHO-XBP1 luciferase reporter, IRE1-XBP1 UPR activation, luminescence; percent of tunicamycin response, DMSO as zero;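 active = versus positive control, 20 µM dose yields 30% or more activation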
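Signal: luciferase luminescence; Assay system: CHO-XBP1 luciferase reporter cells; Amount: one thousand reporter cells per well; Dosing: 20 µM single concentration, DMSO 1%; Benchmarks: high control tunicamycin 10 µg/mL final, low control DMSO vehicle only; Schedule: 6 h compound exposure at 37 °C, 5% CO2; Evaluation: percent activation relative to tunicamycin reference.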
697 NFkB inh: lowers PMA/ionomycin-induced NF-kB signal in 697 B cells; inhibition, % at 4 µM; 697 B-cell NF-kB luciferase reporter, 16 h; actives 0.33% (n = 330,000); in the data active = inhibition above about 35%
UPR CHOP act: activators of apoptotic arm of unfolded protein response (CHOP); actives 0.34% (n = 330,000); CHO-CHOP luciferase reporter, UPR activation, luminescence; percent of tunicamycin response over DMSO baseline; activation, % at 10 µM;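 active = at 10 µM dose, activation of 40% or more, normalized to positive control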
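Material: CHO-CHOP cells, stable luciferase reporter of PERK-eIF2a-CHOP signalling; quantity: 500 reporter cells seeded per well; buffer or medium: F12 medium containing 10% fetal bovine serum; compound: one dose, 10 µM in 0.5% DMSO; incubation: 6 h compound treatment, 37 °C; measured by: Steady-Glo luciferase luminescence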
CHOP inh: blocks CHOP induction under ER stress; CHO-K1 CHOP-promoter luciferase, tunicamycin-induced, 15-18 h; inhibition, % at 10 µM; actives 3.8% (n = 220,000); AID 2732;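 active = compounds that reduced the stress-induced luciferase reporter signal by more than about 70% of percent inhibition, limit read from the data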
Jurkat NFkB conf: lowers PMA/ionomycin-induced NF-kB signal in Jurkat cells; shares compounds with Jurkat NFkB inh; Jurkat NF-kB luciferase, 16 h; inhibition, % at 4 µM; actives 27% (n = 2,700); AID 435020;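 active = inhibition reaching about 45% at 4 µM in either replicate, limit read from the data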
697 NFkB conf: lowers PMA/ionomycin-induced NF-kB signal in 697 B cells. shares compounds with 697 NFkB inh. AID 449746. 697 B-cell NF-kB luciferase, 16 h. actives 35% (n = 2,000). inhibition, % at 4 µM; in the data active = inhibition mostly above about 28%, no sharp cut-off; inactive = mostly below about 22%
Hits are given with their value; . = inactive; / = not tested or not shown. This excerpt belongs to a sample that is enriched for hits.

SMILES	Jurkat NFkB inh	UPR XBP1 act	697 NFkB inh	UPR CHOP act	CHOP inh	Jurkat NFkB conf	697 NFkB conf
CC(C)c1ccc2oc(-c3ccc(N)cc3)nc2c1	.	.	.	.	.	.	.
COc1ccccc1Cn1nc(C(=O)O)c2ccccc2c1=O	.	.	.	.	/	/	/
Cc1ccnc(NC(=O)Nc2ccc(F)cc2)c1	.	.	.	.	.	.	.
Cc1cc(-c2cc(C(=O)NCc3ccccc3)on2)nc(S(C)(=O)=O)n1	52	.	51	.	.	.	42
CN(C)c1ccc(-c2noc(-c3ccccc3O)n2)cc1	.	.	.	.	.	.	.
O=C(Nc1nc2c(s1)CCCC2)C1COc2ccccc2O1 (configuration not stated)	.	.	.	.	.	.	.
O=C(NCC1CCCN1S(=O)(=O)c1cccs1)C(=O)Nc1ccc(F)cc1F (configuration not stated)	.	.	.	.	/	/	/
CCOc1cc2c3c(c1)C(C)CC(C)(C)N3C(=O)C2=O (configuration not stated)	.	.	.	.	.	/	/
N#Cc1c(/N=C/c2cccs2)sc2c1CCCCC2	.	.	.	.	.	/	.
O=C(Oc1ccc2ccccc2c1Br)N1CCCCCC1	.	.	.	.	.	.	.
CCN(CC)S(=O)(=O)c1ccc(NC(=O)CO/N=C(\N)c2ccccc2)cc1	.	.	.	.	/	/	/
Cn1c(C(=O)Nc2ccc3c(c2)OCCO3)cc2sccc21	.	.	.	.	.	.	/
COc1cc([N+](=O)[O-])ccc1N/C=C/C(=O)c1cccs1	.	.	.	.	.	.	.
CCOC(=O)C1(Cc2ccc(OC)cc2)CCN(C(=O)[C@@H]2CCCN2C(C)=O)CC1	.	.	.	.	.	/	/
O=C(CCS(=O)(=O)c1ccccc1)Nc1ccc(-c2nc3ccccc3s2)cc1	.	.	.	.	.	.	.
O=C(Nc1nc(-c2ccc(F)c(F)c2)cs1)c1ccc(OCC2CCCO2)cc1 (configuration not stated)	58	.	50	.	.	63	33
Cc1ccccc1-c1nc2cc(NC(=O)C3CC3)ccc2o1	.	.	.	.	/	.	.
COc1cccc(CC(=O)OC(C)C(=O)Nc2ncc(Cl)cc2Cl)c1 (configuration not stated)	.	.	.	.	/	/	/
Cc1ccc(N=Nc2cc(C)ccc2O)c(C)c1	.	.	.	.	/	/	/
CC(C)(C)c1ccc(NC(=O)c2ccsc2)cc1	.	.	.	.	.	.	.
Cc1ccc(Nc2nc(-c3ccccc3)cs2)nc1	.	.	.	.	/	.	.
CCOC(=O)c1sc(NC(=O)c2sccc2C)cc1C	.	.	.	.	.	.	.
COc1ccccc1N1CCN(c2ccc3ccccc3n2)CC1	.	.	.	.	/	.	.
Cc1cc(C)c(C#N)c(SCc2nnc(-c3ccccc3[N+](=O)[O-])o2)n1	.	.	.	.	.	.	/
COC(=O)c1ccc2nc(NC(=O)C3CCCCC3)sc2c1	.	.	.	.	.	/	/
SMILES	Jurkat NFkB inh	UPR XBP1 act	697 NFkB inh	UPR CHOP act	CHOP inh	Jurkat NFkB conf	697 NFkB conf
CCCCCCCCCn1ccc(=N)cc1	92	.	45	.	76	77	58
Cc1ccc(-c2noc(-c3ccccc3Br)n2)cc1	.	.	.	.	.	.	.
Nc1c(-c2ccc(Cl)cc2)cnc2c(-c3ccccc3)cnn12	.	.	.	.	/	.	.
Fc1cccc(-c2cc3nc4c(c(NCc5ccco5)n3n2)CCCC4)c1	.	.	.	.	.	.	.
Cc1ccc(C(=O)c2ccc([N+](=O)[O-])cc2)cc1	.	.	.	.	.	/	/
Cc1ccc(-c2nc3cc(C)ccc3o2)cc1	.	.	.	.	.	.	.
COc1cccc2c1C(CO)N1C(C#N)C3CC(C(=O)O)C(C1C2)N3C (configuration not stated)	97	.	104	.	.	96	102
C=CCn1c(C)cc(C(=O)CN2C(=O)c3ccccc3S2(=O)=O)c1C	89	.	66	.	/	49	45
CCCCCOC(=O)c1[nH]c2c(c1C)C(=O)CC(c1ccco1)C2 (configuration not stated)	67	.	.	.	/	49	.
O=C(NC1CCCCC1)c1ccc(-c2cccc([N+](=O)[O-])c2)o1	.	.	.	.	/	.	/
COc1cc(NS(C)(=O)=O)ccc1Nc1c2ccccc2nc2ccccc12	72	.	.	.	.	82	.
COc1ccccc1N1CCN(Cc2ccc(OC)c(OC)c2OC)CC1	.	.	.	.	.	/	/
O=C(Nc1ccc2c(c1)CCC2)Nc1ccccc1F	.	.	.	.	/	.	.
CCCCN(C(C)=O)C1CC(=O)N(c2ccc(OCCC)cc2)C1=O (configuration not stated)	.	.	.	.	.	/	/
O=C(CSc1nc2ccccc2n1-c1ccccc1)Nc1ncc(Cl)cc1Cl	.	.	.	.	.	/	.
COc1ccc(-c2ccc3sc4ccccc4c(=O)c3c2)cn1	.	.	.	.	/	.	.
Cn1c(N=Nc2ccccc2)nc2ccccc21	.	.	.	.	.	/	.
O=C(Nc1ccc(SC(F)(F)F)cc1)c1ccccn1	.	.	.	.	.	.	.
CCN(CC)c1ccc(/C=C/c2cccc[n+]2C)c(OC)c1	94	.	75	.	/	78	88
CCOC(=O)c1ccc(NC(=O)C2CC3CCC2C3)cc1 (configuration not stated)	.	.	.	.	/	.	/
COC(=O)Cc1ccc(NC(=O)c2ccc(C(C)(C)C)cc2)cc1	64	.	77	.	72	79	74
C/C(N)=C(/C#N)C(=O)CSc1nnc(-c2ccc3c(c2)OCO3)o1	.	.	.	.	.	.	.
CCN=c1scc(-c2ccccc2)n1/N=C/c1ccccn1	.	.	.	.	.	.	.
CN1/C(=C\C=[N+](C)c2ccccc2)C(C)(C)c2ccccc21	74	.	83	.	.	66	57
Cc1cc(/C=C2\Sc3ccccc3N2C)cc(C)[n+]1CC1CCCO1 (configuration not stated)	97	.	36	.	.	.	.
SMILES	Jurkat NFkB inh	UPR XBP1 act	697 NFkB inh	UPR CHOP act	CHOP inh	Jurkat NFkB conf	697 NFkB conf
O=C(Nc1nc2ccccc2s1)c1ccccc1	.	.	.	.	.	.	.
CCOC(=O)/C(C#N)=C/c1cc(C)n(-c2ccccc2)c1C	.	.	.	.	.	/	.
CCCCCCCn1ccc(=N)cc1	66	.	89	.	.	74	83
O=C(c1cccs1)c1ccc(-c2cccs2)s1	.	.	.	.	/	.	.
Cc1cc(C)nc(Nc2nc(-c3ccccc3)cs2)n1	.	.	.	.	/	.	.
CSc1ccc(NC(=O)Nc2cc(C)ccn2)cc1	.	.	.	.	.	.	.
O=C(NC(c1ccccc1)C(Cl)Cl)c1ccccc1 (configuration not stated)	.	.	.	.	.	/	/
